Source: ChEMBL document CHEMBL1156262, “Substituted benzothiophene or benzofuran derivatives as a novel class of bone morphogenetic protein-2 up-regulators: synthesis, structure-activity relationships, and preventive bone loss efficacies in senescence accelerated mice (SAMP6) and ovariectomized rats” (J Med Chem, 2010)
The source made the active and inactive calls. The rule behind the calls is not given here.

Legend:
Mus musculus [1] = assay: Toxicity in SAMP6 mouse assessed as increase in body weight at 30 mg/kg/day, po after 3 months; format: organism-based; parameters: route oral; conditions: in vivo
Summary of the method: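 SAMP6 mice, n = 5 per group, dosed orally at 30 mg/kg/day in 0.5% methylcellulose for 3 months. Heart, liver, spleen, lung and kidney harvested, weighed and examined histologically. Organ/body weight indexes, body weight, and 24 h water and food intake (g/g body weight) compared with vehicle controls.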

[2] = Toxicity in po dosed Kunming mouse assessed as mortality treated for 3 days measured after 17 days; format: organism-based; conditions: in vivo
Summary of the method: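 Male and female Kunming mice (18-21 g), six per group (three males, three females), were dosed orally at 500 or 700 (mg/kg)/day for 3 days. They were closely watched for deaths over the 3 dosing days and the following 14 days (17 days in total).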

Rattus norvegicus [3] = assay: Toxicity in rat assessed as pathological changes in kidney at 150 mg/kg/day, po after 3 months by histomorphology; format: organism-based; parameters: route oral; conditions: in vivo
Summary of the method: (§1)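 Rats, n = 7, given oral doses of 150 mg/kg/day for 3 months. Heart, liver, spleen, lung and kidney examined histologically for pathological change.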

Mus musculus [4] = assay: Induction of bone formation in SAMP6 mouse right femora assessed as trabecular formation surface percentage at 30 mg/kg/day, po measured after 3 months by bone histomorphometry; format: functional, Trabecula
Summary of the method: (§2)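 SAMP6 mice, 5 months old, n = 5 per group (3 male, 2 female), randomized by initial BMD. Given compound in 0.5% methylcellulose by gavage daily for 3 months. Proximal third of the right femur fixed in 4% paraformaldehyde, cut as undecalcified sections, and scored by image analysis for histomorphometry.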

Mus musculus [5] = assay: Induction of bone mineral density in SAMP6 mouse assessed as left hind leg BMD at 30 mg/kg/day, po measured after 3 months; format: functional
Summary of the method: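 SAMP6 mice, 5 months old, n = 5 per group, given compound in 0.5% methylcellulose by gavage daily. Dual-energy X-ray absorptiometry under pentobarbital anaesthesia (50 mg/kg ip), animals prone, at 0, 4, 8 and 12 weeks of treatment. Regions of interest were whole body, spine and left hind leg.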

Rattus norvegicus [6] = assay: Induction of bone formation in ovariectomized rat assessed as increase in trabecular bone volume percentage at 30 mg/kg/day, po after 3 months; format: functional, organism-based; conditions: Trabecula
Summary of the method: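 Female rats (205–235 g) randomized by body weight, n = 7 per group: sham, ovariectomized with vehicle, ovariectomized with raloxifene 5 mg/kg/day, and ovariectomized with compound at 7.5, 15 or 30 mg/kg/day. All dosing oral for 3 months. Undecalcified proximal tibia sections analysed by histomorphometry, with comparisons against the sham and ovariectomized groups.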

Mus musculus [7] = assay: Induction of bone formation in SAMP6 mouse right femora assessed as trabecular bone volume percentage at 30 mg/kg/day, po measured after 3 months by bone histomorphometry; format: functional, Trabecula; summary of the method: as §2
Mus musculus [8] = assay: Induction of BMP2 expression in SAMP6 mouse osteoblast at 10 mg/kg/day, po after 3 months by immunohistochemical analysis; format: functional, organism-based
Summary of the method: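 SAMP6 mice, 5 months old, male and female, n = 5 per group (3 male, 2 female). Dosed by gavage with compound suspended in 0.5% methylcellulose daily for 3 months; the vehicle group received methylcellulose only. Proximal third of the left femur fixed in 4% neutral paraformaldehyde for 24 h, decalcified in 10% EDTA at 4 °C for 4 weeks, then frozen-sectioned at 5 μm. Stained with rabbit polyclonal anti-BMP-2 and an alkaline phosphatase secondary. BMP-2-positive area was taken as a percentage of bone tissue area, averaged over five fields below the epiphyseal plate.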

[9] = Induction of BMP2 expression in mouse calcarial MC3T3-E1 cells stably transfected with mouse BMP2 promotor-luciferase assessed as upregulation rate at 4 uM; format: functional, cell-based
Summary of the method: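 Reporter assay in murine calvarial MC3T3-E1 cells stably carrying the mouse BMP-2 promoter fused to firefly luciferase (pGL4BMP-2). Cells grown in DMEM with 10% heat-inactivated FBS at 37 °C and 5% CO2. Test compounds at 4.0 μM; lovastatin at 0.4 μM as positive control; 0.1% DMSO as negative control. Up-regulation rate = (RLU of test − RLU of negative control)/RLU of negative control × 100.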

Rattus norvegicus [10] = assay: Toxicity in rat assessed as pathological changes in spleen at 150 mg/kg/day, po after 3 months by histomorphology; format: organism-based; parameters: route oral; conditions: in vivo; summary of the method: as §1

For `CC(=O)c1cc2ccccc2s1`, the Activity (Mus musculus [1]) was “Non-toxic”, the LD50 at 408 h [2] was over 5000 mg/kg and the Activity (Rattus norvegicus [3]) was “Non-toxic”. The Activity (Mus musculus [4]) was 5.89%, the Activity (Mus musculus [5]) was 0.05 g/cm2 and the Activity (Rattus norvegicus [6]) was “Active”. For the same molecule, the Activity (Mus musculus [7]) was 4.95%, the Activity (Mus musculus [8]) was “Active” and the Activity [9] was 35.6%. The Activity (Rattus norvegicus [10]) was “Non-toxic”.
